Assay [1] is described as follows: Antiplatelet aggregation activity against collagen-induced rabbit platelet assessed as platelet aggregation at 100 ug/mL relative to control. In kind it is functional, Oryctolagus cuniculus. In short, it runs like this: (§1)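 Blood from rabbit marginal ear vein was mixed with EDTA to a final 6 mM. It was spun at 90g for 10 min at room temperature to give platelet-rich plasma, then at 500g for 10 min. Platelets were preincubated with sample or 0.5% DMSO for 1 min at 37 °C, then triggered with ADP, arachidonic acid, collagen (10 µg/mL) or PAF (2 ng/mL). Mean ± S.D.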

Assay [2] is described as follows: Antiplatelet aggregation activity against arachidonic acid-induced rabbit platelet assessed as platelet aggregation at 100 ug/mL relative to control. In kind it is functional, Oryctolagus cuniculus. The method in brief: as §1
Assay [3] can be described thus: Antiplatelet aggregation activity against ADP-induced rabbit platelet assessed as platelet aggregation at 100 ug/mL relative to control. In kind it is functional, Oryctolagus cuniculus. In short, it runs like this: as §1
Another assay has as its system KB. As to the kind of experiment: Cytotoxicity against human KB cells. The assay is classed as functional, cell-based.
Assay [4] can be described thus: Antiplatelet aggregation activity against platelet activating factor-induced rabbit platelet assessed as platelet aggregation at 100 ug/mL relative to control. In kind it is functional, Oryctolagus cuniculus. In short, it runs like this:
as §1

A further assay has as its system A549. As to the kind of experiment: Cytotoxicity against human A549 cells. The assay is classed as functional, cell-based.
For the next assay, the system named is HCT-8. The experiment in a line: Cytotoxicity against human HCT8 cells. The assay is classed as functional, cell-based.
Assay [5] concerns P388. As to the kind of experiment: Cytotoxicity against mouse P388 cells. The assay is classed as functional, cell-based.
Another assay concerns TE-671. As to the kind of experiment: Cytotoxicity against human TE671 cells. The assay is classed as functional, cell-based.
The test system of the next assay is RPMI-7951. The experiment in a line: Cytotoxicity against human RPMI7951 cells. The assay is classed as functional, cell-based.
In assay [6] the test system is P388. As to the kind of experiment: In vivo cytotoxic activity against mouse P388 cells at 1 mg/kg relative to control. In kind it is functional.

Converted amounts (≈) assume the structure as drawn.

The IC50 is the concentration that gives 50% inhibition. Low values mean inhibition by little substance, high ones a need for much substance. As a reminder, the T/C is the ratio of treated to control.

On to `COc1cc2ccc(=O)oc2cc1O` [SCOPOLETIN], for which the Activity in [1] was found to be 79.2%; in assay [2] it was 79.2%; in assay [3], 65.3%; in assay [4] it was 90.5%. The molecule further had an IC50 in the assay on KB of 4000 ng/mL (≈ 20.8 µM).

Consider `COc1cccc2c1C(=O)c1c(O)c3c(c(O)c1C2=O)C[C@@](O)(C(=O)CO)C[C@@H]3O[C@H]1C[C@H](N)[C@H](O)[C@H](C)O1.Cl` [DOXORUBICIN HYDROCHLORIDE], for which the IC50 in the assay with A549 was determined as 150 ng/mL; in the assay on HCT-8 it was 300 ng/mL.

For the molecule `COc1cc([C@@H]2c3cc4c(cc3[C@@H](O[C@@H]3O[C@@H]5CO[C@@H](C)O[C@H]5[C@H](O)[C@H]3O)[C@H]3COC(=O)[C@H]23)OCO4)cc(OC)c1O` [ETOPOSIDE], the values for the concentration for half-maximal inhibition (IC50) in the assay with KB and in the assay with P388 [5] were 120 ng/mL (≈ 0.204 µM) and 2620 ng/mL (≈ 4.45 µM), respectively.

Take `CC[C@]1(O)C[C@@H]2CN(CCc3c([nH]c4ccccc34)[C@@](C(=O)OC)(c3cc4c(cc3OC)N(C)[C@H]3[C@@](O)(C(=O)OC)[C@H](OC(C)=O)[C@]5(CC)C=CCN6CC[C@]43[C@@H]65)C2)C1.O=S(=O)(O)O` [VINBLASTINE SULFATE]: the IC50 in the assay on A549 worked out at 2 ng/mL; with HCT-8, 5 ng/mL.

Take `COC(=O)[C@H]1[C@@H](O)[C@@]2(O)c3c(OC)cc(OC)cc3O[C@@]2(c2ccc(OC)cc2)[C@@H]1c1ccccc1` [AGLAFOLIN]: the half-inhibitory concentration (IC50) with TE-671 worked out at 1 ng/mL (≈ 0.00203 µM); with A549 it was 1 ng/mL (≈ 0.00203 µM); with HCT-8, 5 ng/mL (≈ 0.0102 µM); with RPMI-7951 it was 1 ng/mL (≈ 0.00203 µM); with KB, 1 ng/mL (≈ 0.00203 µM); in the assay with P388 [5], 2 ng/mL (≈ 0.00406 µM). Besides, the Activity worked out at 88.6% in [1], 0% in assay [2], 85.2% in assay [3] and 0% in assay [4].

With `COc1ccc([C@@]23Oc4cc(OC)cc(OC)c4[C@]2(O)[C@H](O)[C@H](C(=O)N(C)C)[C@H]3c2ccccc2)cc1` [ROCAGLAMIDE], the IC50 in the assay with TE-671 is 6 ng/mL (≈ 0.0119 µM); in the assay on A549, 6 ng/mL (≈ 0.0119 µM); in the assay on HCT-8, 7 ng/mL (≈ 0.0138 µM); with RPMI-7951 it was 2 ng/mL (≈ 0.00396 µM); with KB it was 6 ng/mL (≈ 0.0119 µM); with P388 [5] it was 5 ng/mL (≈ 0.00989 µM). In addition, the Activity in assay [1] stood at 83.8%; in assay [2], 90.5%; in [3], 77.6%; in [4], 85.5%. This molecule also registered a T/C with P388 [6] of 156%.

Values taken from ChEMBL document CHEMBL1146446, “Cytotoxic and antiplatelet aggregation principles from Aglaia elliptifolia” (J Nat Prod, 1997).
